# According to article PMC10836733 (Science Advances, 2024):
# Residue numbers refer to the chain shown, from its start. Numbered stars: 1 amine (or outer) side, 2 acyl side, 3 side chain; on linkers, the order of the positions; unused ones are H or OH. Bridge positions count the residues as written; N and C are the ends. Square brackets hold non-standard residues; d marks the D form. Peptide text beside a SMILES is read from it. X1 = CC(=O)NC(C(=O)OC(C(C)C)C(N[*:1])C(=O)[*:2])C(O)C(C)C; PhLac = O=C(O)[CH](O)Cc1ccccc1; NMeT = CN[CH](C(=O)O)[CH](C)O; NMeA = CN[CH](C)C(=O)O; NMeDha = C=C(NC)C(=O)O
# Key:
# GHSR = GHSR (Homo sapiens, UniProt Q92847); test: FLIPR Ca2+ assay, GHSR expressed in HEK293T-Gα15-GCaMP6s cells; format: cell-based; details: for GHSR activation: 200 μM BAs; for Maximal efficacy at GHSR: normalized to 1 μM ghrelin
# pancreatic acinar cells [1] = test: Amylase release from isolated pancreatic acini; format: cell-based, mouse; details: 500 μM LCAS, 500 μM TLCAS, 1 nM caerulein
# In short: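 Mouse acini (WT, Gpr39−/−, Gpbar1−/−) isolated and held as for the LDH assay, then exposed to test compound at 37°C for 30 min. Amylase activity measured in supernatant. Vehicle leakage subtracted as basal; net release expressed as % of total activity (0.5% Triton X-100 lysate). One-way ANOVA with Tukey posttest versus WT.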
# pancreatic acinar cells [2] = test: Acinar cell injury: PI uptake, LDH leakage, blebbing; format: cell-based, mouse; details: 4 hours
# In short: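 Mouse acini (WT, Gpr39−/−, Gpbar1−/−) digested with 1 mg/ml collagenase IV, collected on 150-μm nylon cloth, and suspended in Hepes-buffered DMEM/F12 with 1 mg/ml BSA. Exposed to test compound at 37°C for 4 h. LDH in supernatant measured by kit, expressed as % of total LDH (0.5% Triton X-100 lysate). PI uptake: acini resuspended in 2 μg/ml PI, fluorescence ex 536/em 617 nm, normalized to vehicle.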
# mouse GPR39 = molecular target: T1, mouse GPR39 (Mus musculus, UniProt Q5U431); test: FLIPR Ca2+ assay in HEK293T cells stably expressing mouse GPR39; format: cell-based; details: for GPR39 activation, presence or absence of 4 μM Zn2+: with or without 4 μM Zn2+
# T1 sequence (Q5U431 1-456): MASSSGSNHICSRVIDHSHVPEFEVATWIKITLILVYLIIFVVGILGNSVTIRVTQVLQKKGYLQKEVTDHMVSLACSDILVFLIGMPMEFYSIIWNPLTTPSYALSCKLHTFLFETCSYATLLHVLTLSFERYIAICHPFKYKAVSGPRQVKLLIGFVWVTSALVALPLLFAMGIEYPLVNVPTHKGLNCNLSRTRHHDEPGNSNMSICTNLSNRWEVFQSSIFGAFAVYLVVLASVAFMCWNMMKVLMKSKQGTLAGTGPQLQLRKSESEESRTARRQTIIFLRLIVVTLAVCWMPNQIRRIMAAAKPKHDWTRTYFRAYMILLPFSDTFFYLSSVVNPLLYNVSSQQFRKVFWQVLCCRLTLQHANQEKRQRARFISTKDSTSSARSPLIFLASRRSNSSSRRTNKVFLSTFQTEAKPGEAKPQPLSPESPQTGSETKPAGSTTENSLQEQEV
# GPR39 [3] = molecular target: T2, GPR39 (Homo sapiens, UniProt O43194); format: cell-based; details: 200 μM
# T2 sequence (O43194 1-453): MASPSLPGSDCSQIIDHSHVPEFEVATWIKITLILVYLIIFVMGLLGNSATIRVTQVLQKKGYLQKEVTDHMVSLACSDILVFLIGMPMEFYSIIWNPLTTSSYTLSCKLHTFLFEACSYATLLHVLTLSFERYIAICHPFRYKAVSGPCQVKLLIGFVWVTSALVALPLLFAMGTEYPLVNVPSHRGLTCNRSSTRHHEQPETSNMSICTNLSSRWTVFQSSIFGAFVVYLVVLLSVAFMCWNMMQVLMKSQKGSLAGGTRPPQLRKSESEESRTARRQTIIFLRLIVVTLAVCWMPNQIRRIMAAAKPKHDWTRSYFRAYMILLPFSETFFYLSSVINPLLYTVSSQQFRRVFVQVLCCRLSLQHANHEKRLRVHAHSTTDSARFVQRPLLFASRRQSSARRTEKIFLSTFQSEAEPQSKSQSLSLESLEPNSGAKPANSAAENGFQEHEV
# In short: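 HEK293T cells stably expressing Gα15 and GCaMP6s, on poly-D-lysine-coated plates, transiently transfected with human GPCR cDNAs. Test compound added by pipette at 200 μM; intracellular Ca2+ imaged by confocal microscopy.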
# [4] = test system: mock-transfected HEK293T cells; test: Ca2+ response of mock-transfected HEK293T cells; format: cell-based, human; details: 200 μM
# In short: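 Sham-transfected HEK293T cells loaded with Fluo-8 AM (2 μg/ml) in recording buffer for 25 min at room temperature, then 5 min in recording buffer. FLIPR read at room temperature every 1 s; 200 μM test compound or Zn2+ dispensed at 30 s, followed by 150 s recording.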
# H17A/H19A mutant GPR39 = molecular target: T3, H17A/H19A mutant GPR39 (Mus musculus, UniProt Q5U431, H17A/H19A); test: FLIPR Ca2+ assay, HEK293T cells expressing GPR39 H17A/H19A mutant; format: cell-based
# T3 sequence (Q5U431 1-456 H17A/H19A): T1 sequence (Q5U431 1-456) with H17A, H19A
# In short: (§1)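 HEK293T cells expressing mouse GPR39 H17A/H19A mutant or zebrafish GPR39, Fluo-8-loaded, read by FLIPR at room temperature (addition at 30 s, 150 s recording). Where Zn2+ used, cells preincubated with 4 μM Zn2+ in recording buffer for 5 min and it was kept with all compound concentrations. Responses normalized to 200 μM LCAS; n = 3 or 4.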
# [5] = test system: zebrafish (Danio rerio) GPR39 (zfGPR39); test: FLIPR Ca2+ assay, HEK293T cells expressing zebrafish GPR39; format: cell-based
# In short: as §1
# G. Gallus GPR39 = test: FLIPR Ca2+ assay, HEK293T cells expressing chicken GPR39; format: cell-based, chicken (Gallus Gallus)
# G. japonicus GPR39 = test: FLIPR Ca2+ assay, HEK293T cells expressing gecko GPR39; format: cell-based, gecko (Gekko japonicus)
# X. laevis GPR39 = test: FLIPR Ca2+ assay, HEK293T cells expressing frog GPR39; format: cell-based, frog (Xenopus laevis)
# pancreatic acinar cells [6] = test: Ca2+ imaging in freshly isolated pancreatic acinar cells; format: cell-based, mouse
# GPR39 [7] = details: cited from earlier work
# GPBAR1 = molecular target: T4, GPBAR1 (Homo sapiens, UniProt Q8TDU6); test: CRE luciferase reporter assay; format: cell-based
# T4 sequence (Q8TDU6 1-330): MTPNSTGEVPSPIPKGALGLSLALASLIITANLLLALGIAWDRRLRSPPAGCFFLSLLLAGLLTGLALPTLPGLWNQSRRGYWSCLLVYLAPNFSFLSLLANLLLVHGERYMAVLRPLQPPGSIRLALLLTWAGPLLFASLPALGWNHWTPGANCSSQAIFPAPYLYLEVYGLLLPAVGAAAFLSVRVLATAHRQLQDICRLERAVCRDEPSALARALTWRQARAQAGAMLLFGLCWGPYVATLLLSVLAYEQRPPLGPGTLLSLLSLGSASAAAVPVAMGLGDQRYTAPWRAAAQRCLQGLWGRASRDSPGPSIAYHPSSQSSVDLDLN
# [8] = WT mice, LCAS 500 μM, TLCAS 500 μM, caerulein 100 nM
# Sequence of GHSR (Q92847 whole entry): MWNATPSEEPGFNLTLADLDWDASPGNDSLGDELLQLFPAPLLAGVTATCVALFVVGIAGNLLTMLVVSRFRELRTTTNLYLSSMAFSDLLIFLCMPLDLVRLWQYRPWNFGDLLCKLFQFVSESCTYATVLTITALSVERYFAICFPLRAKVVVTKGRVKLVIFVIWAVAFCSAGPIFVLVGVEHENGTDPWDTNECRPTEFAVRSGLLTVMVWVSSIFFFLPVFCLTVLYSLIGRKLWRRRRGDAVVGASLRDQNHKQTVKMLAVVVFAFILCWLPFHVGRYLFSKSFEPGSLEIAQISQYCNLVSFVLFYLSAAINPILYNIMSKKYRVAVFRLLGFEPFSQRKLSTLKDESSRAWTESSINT
compound,measurement,setting,value
"COc1ccc(Cn2c(CCc3ccccc3)nnc2[C@@H](Cc2c[nH]c3ccccc23)NC(=O)CN)cc1 [JMV-2959, JMV2959]",Effect on Ca2+ mobilization induced by LCA in GHSR-expressing cells,"GHSR; 10 μM JMV2959, LCA 200 μM",moderately but not fully inhibited
Caerulein,Effect of deleting Gpbar1 on induced amylase discharge,pancreatic acinar cells [1],did not alter
same,Effect of Gpr39 knockout on induced PI uptake and LDH leakage,pancreatic acinar cells [2]; Gpr39 knockout,did not affect
same,LDH release from isolated acinar cells,pancreatic acinar cells [2]; [8],increased LDH release
same,PI uptake into isolated acinar cells,pancreatic acinar cells [2]; [8],increased PI uptake
"C[C@H](CCC(=O)O)[C@H]1CC[C@H]2[C@@H]3CC[C@@H]4C[C@H](O)CC[C@]4(C)[C@H]3CC[C@]12C [LCA, lithocholic acid]",Enhancement of GPR39 activation by Zn2+,mouse GPR39; 4 μM BA,enhanced
same,Effect on GHSR activation by ghrelin,GHSR; 1 μM LCA,no effect
same,Effect on GHSR activation by ghrelin,GHSR; 10 μM BA,attenuated the effect of ghrelin
same,GHSR activation,GHSR,activated
same,Sensitivity at GHSR,"GHSR; compared with UDCA, DCA, and CDCA",relatively higher sensitivity
same,Maximal efficacy at GHSR,GHSR,lower efficacy
[Zn+2] [Zn^2+],Zn2+ concentration that notably shifts GPR39 activation by LCAS,mouse GPR39,above 1 μM
same,Effect of Zn2+ on GPR39-mediated calcium response to TLCAS,"mouse GPR39; 4 μM Zn2+, leftward shift of the dose-response curve",potentiated
same,Ca2+ response of GPR39-transfected HEK293T cells,GPR39 [3],exhibited Ca^2+ responses
same,Ca2+ response of mock-transfected HEK293T cells,[4],responded to neither
same,Effect of H17A/H19A mutations on Zn2+-induced Ca2+ elevation,H17A/H19A mutant GPR39,abolished
same,zfGPR39 activation,[5],little response
same,Response of chicken GPR39,G. Gallus GPR39,strong dose-dependent responses
same,Response of gecko GPR39,G. japonicus GPR39,strong dose-dependent responses
same,Response of frog GPR39,X. laevis GPR39,strong dose-dependent responses
C=C1C(=O)NC(C)C(=O)N(C)C(C)C(=O)NC(C(OC(=O)C(NC(C)=O)C(O)C(C)C)C(C)C)C(=O)N(C)C(C(C)OC)C(=O)OC(C)C(NC(C)=O)C(=O)OC(Cc2ccccc2)C(=O)N1C (stereo not drawn) [YM254890] (Ac-T[PhLac][NMeDha]A[NMeA][X1][NMeT](Me); ester 1-C; configuration not given here),Effect on Ca2+ elevation induced by TLCAS in acinar cells,"pancreatic acinar cells [6]; 10 μM YM254890 for 10 min, 500 μM TLCAS",eliminated
5b-cholestanpentol,"GPR39 activation, presence or absence of 4 μM Zn2+",mouse GPR39,robustly activated
same,zfGPR39 activation,[5],minimal effects
"C[C@H](CCC(=O)O)[C@H]1CC[C@H]2[C@@H]3[C@H](O)C[C@@H]4C[C@H](O)CC[C@]4(C)[C@H]3CC[C@]12C [CDCA, chenodeoxycholic acid]",Ca2+ elevation in mock-transfected cells,[4],nonspecific Ca^2+ elevations
same,GHSR activation,GHSR,activated
same,Maximal efficacy at GHSR,GHSR,comparable to ghrelin
"CCCCC[C@H](O)/C=C/C=C\C/C=C\C/C=C\CCCC(=O)O [15(S)-HETE, 15S-hydroxy-5Z,8Z,11Z,13E-eicosatetraenoic acid]",GPR39 activation (report),GPR39 [7],GPR39 activation
"C[C@H](CCC(=O)O)[C@H]1CC[C@H]2[C@@H]3CC[C@@H]4C[C@H](O)CC[C@]4(C)[C@H]3C[C@H](O)[C@]12C [DCA, deoxycholic acid]",GPBAR1 activation,GPBAR1,potent agonists
same,Ca2+ elevation in mock-transfected cells,[4],nonspecific Ca^2+ elevations
same,Effect on GHSR activation by ghrelin,GHSR; 10 μM BA,did not potentiate or attenuate
same,GHSR activation,GHSR,activated
same,Maximal efficacy at GHSR,GHSR,comparable to ghrelin
CC[C@H]1[C@@H](O)[C@@H]2[C@H](C[C@H](O)[C@]3(C)[C@@H]([C@H](C)C[C@H](C)C(=O)O)CC[C@@H]23)[C@@]2(C)CC[C@@H](O)C[C@@H]12 [INT-777],Ca2+ elevation in acinar cells by GPBAR1 ligands and agonist,pancreatic acinar cells [6],not observed
"CCCCCC1OC1C/C=C\C/C=C\C/C=C\CCCC(=O)O (racemic) [14(15)-EET, (±)14(15)-epoxy-5Z,8Z,11Z-eicosatrienoic acid]",GPR39 blockade (report),GPR39 [7],blocked
"C[C@H](CCC(=O)O)[C@H]1CC[C@H]2[C@@H]3[C@@H](O)C[C@@H]4C[C@H](O)CC[C@]4(C)[C@H]3CC[C@]12C [UDCA, ursodeoxycholic acid]",Effect on GHSR activation by ghrelin,GHSR; 10 μM BA,did not potentiate or attenuate
same,GHSR activation,GHSR,activated
same,Maximal efficacy at GHSR,GHSR,comparable to ghrelin
"CC(C)CCC[C@@H](C)[C@H]1CC[C@H]2[C@@H]3CC=C4C[C@@H](OS(=O)(=O)O)CC[C@]4(C)[C@H]3CC[C@]12C [cholesterol-S, cholesterol 3-sulfate]","GPR39 activation, presence or absence of 4 μM Zn2+",mouse GPR39,could not activate GPR39
CC(C)CCC[C@@H](C)[C@H]1CC[C@H]2[C@@H]3CC=C4C[C@@H](O)CC[C@]4(C)[C@H]3CC[C@]12C [cholesterol],"GPR39 activation, presence or absence of 4 μM Zn2+",mouse GPR39,could not activate GPR39
